The list is not random: actives were taken first. Their share in the collection is about 2.9%.
SENP7 block: inhibitors of human SENP7 protease; Q9BQF6; recombinant SENP7, Z-RLRGG-aminoluciferin luminescence, 40 min; inhibition, % at 5 µM; hit rate 1.5% among 330,000; AID 434973;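 active = inhibition above about 50% at the single test dose, limit read from the data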
SENP8 block-1: inhibitors of human SENP8 protease | Q96LD8 | purified SENP8, Z-RLRGG-aminoluciferin cleavage, luminescence | inhibition, % at 10 µM | hit rate 1.2% among 330,000; in the data active = inhibition above about 50%
SENP1 FRET inh: inhibitors of human SENP1 SUMO protease catalytic domain. Q9P0U3. recombinant SENP1 catalytic domain, CyPet-SUMO1-YPet FRET cleavage. inhibition, % at 10 µM. hit rate 0.21% among 360,000;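 active = inhibition at least 30% at 10 µM, raw YFP signal under a set limit, fluorescence ratio 0.5 to 1.5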
Target sequence (Q9P0U3 419-644 limits assumed): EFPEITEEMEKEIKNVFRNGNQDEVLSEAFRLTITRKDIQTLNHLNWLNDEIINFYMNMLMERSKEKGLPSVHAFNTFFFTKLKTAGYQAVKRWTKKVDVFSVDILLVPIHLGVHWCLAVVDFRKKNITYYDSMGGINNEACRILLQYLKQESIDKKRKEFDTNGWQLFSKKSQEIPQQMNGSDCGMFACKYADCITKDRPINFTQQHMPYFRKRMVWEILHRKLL
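Material: hSENP1 catalytic domain, recombinant; medium: Tris pH 8 with BME, BSA, NP40 and catalase; compound: single concentration of 10 µM compound, 0.5% DMSO final; technique: FRET read of cyan and yellow fluorescence; timing: 50 min enzyme reaction, room temperature, light-protected; reagent: SFCypet-SUMO1-SFYpet substrate at 25 nM; control set: no-enzyme low, enzyme-DMSO high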
HSP90 inh: blocks HSP90-mediated luciferase refolding in reticulocyte lysate; Rabbit reticulocyte lysate, luciferase refolding luminescence, 3 h; inhibition, % at 5.6 µM; hit rate 0.91% among 290,000;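 active = inhibition above the screen-wide mean plus 3 SD, computed separately per campaign, cut at about 16% in these data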;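 note: inhibitors lower the luminescence because luciferase stays unfolded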
SENP8 block-2: inhibitors of human SENP8 protease. Q96LD8. recombinant SENP8, Nedd8 substrate fluorescence. inhibition, % at 20 µM. hit rate 0.64% among 360,000. AID 602440; in the data active = inhibition mostly above about 40%, no sharp cut-off; inactive = mostly below about 27%
SENP6 block: SENP6 protease inhibition. AID 2599. inhibition, % at 10 µM. Q9GZR1. hit rate 1.8% among 330,000. Recombinant SENP6 catalytic domain, aminoluciferin luminescence;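 active = inhibition above about 50% at the single tested dose, limit read from the data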
Target sequence (Q9GZR1 628-1112 limits assumed): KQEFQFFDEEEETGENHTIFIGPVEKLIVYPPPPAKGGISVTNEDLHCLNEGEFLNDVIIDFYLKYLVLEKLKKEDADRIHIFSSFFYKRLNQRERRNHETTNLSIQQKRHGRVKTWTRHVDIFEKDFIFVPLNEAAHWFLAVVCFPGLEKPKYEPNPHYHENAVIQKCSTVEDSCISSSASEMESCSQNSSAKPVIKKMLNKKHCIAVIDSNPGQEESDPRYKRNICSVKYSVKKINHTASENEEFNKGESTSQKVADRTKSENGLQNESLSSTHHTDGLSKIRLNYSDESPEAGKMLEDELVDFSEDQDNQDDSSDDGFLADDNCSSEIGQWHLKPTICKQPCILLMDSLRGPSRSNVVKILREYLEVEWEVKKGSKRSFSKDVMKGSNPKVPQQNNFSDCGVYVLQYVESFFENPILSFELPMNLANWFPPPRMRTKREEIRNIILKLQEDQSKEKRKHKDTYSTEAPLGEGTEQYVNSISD
SENP8 confirm: human SENP8 inhibition, confirmed. shares compounds with SENP7 block. Recombinant SENP8, Z-RLRGG-aminoluciferin luminescence, 60 min. inhibition, % at 12.5 µM. hit rate 40% among 6,200. AID 488912;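 active = mean inhibition across replicates above about 50%, limit read from the data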
SENP6 conf: human SENP6 inhibition, confirmed. shares compounds with SENP7 block. recombinant SENP6, Z-RLRGG-aminoluciferin luminescence. inhibition, % at 12.5 µM. hit rate 58% among 6,200. AID 488915
SENP7 confirm: human SENP7 inhibition, confirmed | recombinant SENP7, Z-RLRGG-aminoluciferin luminescence, 40 min | shares compounds with SENP7 block | inhibition, % at 12.5 µM | hit rate 69% among 6,200
Casp3 SENP sel: caspase-3 inhibition (SENP selectivity assay); shares compounds with SENP7 block; purified caspase-3, Z-DEVD-aminoluciferin luminescence, 60 min; inhibition, % at 12.5 µM; hit rate 60% among 6,200;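 active = mean inhibition above about 50%, limit read from the data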
SENP luc ctr: luminescence interference (SENP counter-screen). shares compounds with SENP7 block. Pre-incubated SENP8/Z-RLRGG-aminoluciferin, luciferase luminescence interference. inhibition, % at 12.5 µM. hit rate 39% among 6,200. AID 488919;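 active = mean inhibition above about 50% when retested at one dose, limit read from the data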
Of the large screens only hits and unclear results are named; the others gave an inactive call (follow-up assays come after a bar, where shown).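 Rule for the calls, unless noted: active = mean inhibition above about 50% in the one-dose retest (limit read from the data); inactive = the rest.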

CCOc1cc(C(=O)NCCOC)ccc1OC	none
O=C(C1CC(c2ccc(F)cc2)=NO1)N1CCc2ccccc2C1 (stereo not given)	none
O=C(COC(=O)c1cc(S(=O)(=O)N2CCOCC2)ccc1F)Nc1ccccc1C(F)(F)F	none (no result: SENP7 block, SENP8 block-1, HSP90 inh, SENP6 block)
N/C(=N\OC(=O)c1ccc(Cl)cc1Cl)c1ccccc1	SENP7 block 98.9, SENP8 block-1 93.5, SENP6 block 100.8 | SENP8 confirm 98.1 | SENP6 conf 99.2 | SENP7 confirm 103.1 | Casp3 SENP sel 97.9 | SENP luc ctr 97.6
COc1ccc(NC(=O)c2cnn(-c3ccccc3)c2C)cc1OC	SENP6 block 52 | SENP8 confirm inactive | SENP6 conf inactive | SENP7 confirm 64 | Casp3 SENP sel 63 | SENP luc ctr inactive
CCCCCc1nnc(NC(=O)NS(=O)(=O)c2ccc(C)cc2)s1	none
COc1nccnc1NS(=O)(=O)c1ccc(N=Cc2c(C)[nH]n(-c3ccc(Cl)cc3)c2=O)cc1	none (no result: SENP1 FRET inh, SENP8 block-2)
O=[N+]([O-])c1cccc(C=NNc2ccccc2)c1	none (no result: SENP7 block, SENP8 block-1, HSP90 inh, SENP6 block)
CCC(=NCc1ccco1)c1c(C(F)(F)F)[nH]n(-c2nc3ccccc3s2)c1=O	SENP7 block 96, SENP8 block-1 88, SENP6 block 96 | SENP8 confirm 73 | SENP6 conf 70 | SENP7 confirm 90 | Casp3 SENP sel 90 | SENP luc ctr 81
COc1ccc(NS(=O)(=O)c2cc(N=Nc3c(O)[nH]c(=O)[nH]c3=O)ccc2OC)cc1Br	none (no result: SENP7 block, SENP8 block-1, HSP90 inh, SENP6 block)
CC(=O)c1c(C)[nH]c(C(=O)OC(C)C(=O)NC2CCCCC2)c1C (stereo not given)	none (no result: SENP7 block, SENP8 block-1, HSP90 inh, SENP6 block)
COc1ccc(/C=N/NC(=O)OC(C)(C)C)cc1OC	none
Cn1cccc1C(=O)Nc1nc(-c2ccccn2)cs1	SENP7 block 62, SENP6 block 74 | SENP8 confirm 76 | SENP6 conf 76 | SENP7 confirm 93 | Casp3 SENP sel 84 | SENP luc ctr 78
COc1ccc(NCc2nc3ccccc3n2C)cc1	SENP6 block 68 | SENP8 confirm 65 | SENP6 conf 64 | SENP7 confirm 85 | Casp3 SENP sel 87 | SENP luc ctr 70
CCOC(=O)Nc1cccc(NC(=O)c2cc(OC)cc(OC)c2)c1	SENP7 block 71, SENP6 block 64 | SENP8 confirm 74 | SENP6 conf 70 | SENP7 confirm 88 | Casp3 SENP sel 76 | SENP luc ctr 74
CCC(=O)NC(=S)Nc1ccc2oc(-c3ccc(OC)cc3)nc2c1	none
CCN(C(=S)NC(=O)c1ccco1)c1cccc2ccccc12	SENP6 block 70.4 (no result: HSP90 inh) | SENP8 confirm inactive | SENP6 conf inactive | SENP7 confirm inactive | Casp3 SENP sel inactive | SENP luc ctr inactive
COCCNC(=O)C(=O)NCC1OCCCN1S(=O)(=O)c1cccs1 (stereo not given)	none
c1ccc(-c2cnc(-c3ccccc3)nc2)cc1	SENP7 block 90.2, SENP8 block-1 61.9, SENP6 block 73.0 | SENP8 confirm inactive | SENP6 conf inactive | SENP7 confirm inactive | Casp3 SENP sel inactive | SENP luc ctr inactive
C=CCn1c2ccccc2c(=O)c2cc(C#Cc3ccccn3)ccc21	SENP8 block-1 56, SENP6 block 72 (no result: HSP90 inh) | SENP8 confirm 61 | SENP6 conf 66 | SENP7 confirm 82 | Casp3 SENP sel inactive | SENP luc ctr inactive
O=C(CN1CCOCC1)NN=Cc1ccc([N+](=O)[O-])o1	none (no result: SENP7 block, SENP8 block-1, HSP90 inh, SENP6 block)
c1ccc(-c2ncc3c(ccc4ccccc43)n2)cc1	SENP7 block 89.7, SENP6 block 67.7 | SENP8 confirm inactive | SENP6 conf inactive | SENP7 confirm inactive | Casp3 SENP sel inactive | SENP luc ctr inactive
CC1CCN(c2cc(N(C)CCO)c([N+](=O)[O-])c3nonc23)CC1	SENP7 block 90 | SENP8 confirm inactive | SENP6 conf inactive | SENP7 confirm inactive | Casp3 SENP sel inactive | SENP luc ctr inactive
O=C(O)c1c2c(nc3ccccc13)/C(=C/c1ccc(O)cc1)CC2	SENP7 block 70.6, SENP8 block-1 75.5, SENP6 block 77.0 | SENP8 confirm 90.8 | SENP6 conf 88.5 | SENP7 confirm 98.4 | Casp3 SENP sel 93.4 | SENP luc ctr 63.4
CCCCNS(=O)(=O)c1ccc(Br)cc1N1CCC[C@H]1CO	none (no result: SENP8 block-1, HSP90 inh, SENP6 block)
Cc1ccc(NC(=O)Cn2nnc(C(=O)NCc3ccc(Cl)cc3)c2N)cc1F	none
O=C(NCc1ccco1)c1ccccc1NS(=O)(=O)c1ccc(Br)s1	none
COC(=O)[C@@H](Cc1c[nH]c2ccccc12)NC(=O)c1ccc2c(c1)OCO2	SENP7 block 65, SENP8 block-1 53, SENP6 block 59 | SENP8 confirm inactive | SENP6 conf inactive | SENP7 confirm 83 | Casp3 SENP sel 67 | SENP luc ctr 68
O=C(N/N=C/c1ccc(Br)cc1)c1ccc(F)cc1	none
COc1ccccc1C(=O)COC(=O)c1cccs1	none (no result: HSP90 inh)
C/C(=N\OC(=O)c1ccc(Cl)c(Cl)c1)c1sc(C)nc1C	SENP6 block 51 | SENP8 confirm inactive | SENP6 conf inactive | SENP7 confirm inactive | Casp3 SENP sel inactive | SENP luc ctr inactive
N=c1oc2cc(O)ccc2cc1C(=O)Nc1ccc(Br)cc1	SENP8 block-1 77, SENP6 block 86 | SENP8 confirm inactive | SENP6 conf inactive | SENP7 confirm inactive | Casp3 SENP sel inactive | SENP luc ctr inactive
Nc1cccc(-c2nc3ccccc3s2)c1	SENP7 block 100, SENP8 block-1 93, SENP6 block 100 | SENP8 confirm 96 | SENP6 conf 98 | SENP7 confirm 103 | Casp3 SENP sel 96 | SENP luc ctr 97
Cc1nn2cc(-c3ccc(Cl)cc3)cnc2c1Cl	SENP7 block 75.9 | SENP8 confirm inactive | SENP6 conf inactive | SENP7 confirm inactive | Casp3 SENP sel inactive | SENP luc ctr inactive
COC(=O)c1sccc1NC(=O)c1ccc(C)o1	none
CN(C)S(=O)(=O)c1ccc(Cl)c(NC(=O)CN2CCCC2)c1	none
O=C(CCC(=O)N1CCN(Cc2ccc(F)cc2)CC1)Nc1nnc(C(F)(F)F)s1	none
O=c1c(Cl)c(NCCCO)cnn1-c1nc2ccccc2[nH]1	SENP7 block 69, SENP6 block 62 | SENP8 confirm 59 | SENP6 conf 56 | SENP7 confirm 85 | Casp3 SENP sel 89 | SENP luc ctr inactive
CC1(C)Cc2nc(NC3CCCCC3)c(C#N)cc2CO1	none

Assay outcomes from PubChem BioAssay.
